Experimental findings from ChEMBL document CHEMBL2176962, “Repositioning HIV-1 integrase inhibitors for cancer therapeutics: 1,6-naphthyridine-7-carboxamide as a promising scaffold with drug-like properties” (J Med Chem, 2012) are described below.

The inhibition is the change of the read-out against control, counted positive when it falls. As usually defined, the IC50 is the concentration needed to halve the response being measured. A high value points to a need for much substance.

Activity calls are given as the source filed them. The rule behind the calls is not given here.

The target in assay [1] is Angiopoietin-1 receptor (Homo sapiens) (UniProt Q02763). In words: Inhibition of TIE2 at 10 uM in presence of ATP at Km level by kinase profiler method.
Assay [2] addresses Hepatocyte growth factor receptor (Homo sapiens) (UniProt P08581). The experiment in a line: Inhibition of MET at 10 uM in presence of ATP at Km level by kinase profiler method.
Assay [3] addresses Vascular endothelial growth factor receptor 2 (Homo sapiens) (UniProt P35968). The experiment in a line: Inhibition of KDR at 10 uM in presence of ATP at Km level by kinase profiler method.
In assay [4] the target is Fibroblast growth factor receptor 1 (Homo sapiens) (UniProt P11362). In words: Inhibition of FGFR1 at 10 uM in presence of ATP at Km level by kinase profiler method.
Assay [5] addresses Insulin-like growth factor 1 receptor (Homo sapiens) (UniProt P08069). The experiment in a line: Inhibition of IGF1R at 10 uM in presence of ATP at Km level by kinase profiler method.
Assay [6] concerns the target Proto-oncogene tyrosine-protein kinase Src (Homo sapiens) (UniProt P12931). The experiment in a line: Inhibition of SRC at 10 uM incubated for 60 mins using poly(Glu,Tyr)4:1 substrate and 10 uM ATP by ELISA. In short, it runs like this: (§1)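 ELISA with Poly(Glu,Tyr)4:1 (20 μg/mL) precoated as substrate and 10 μM ATP, in 50 mM HEPES pH 7.4, 20 mM MgCl2, 0.1 mM MnCl2, 0.2 mM Na3VO4, 1 mM DTT. Compound was tested at 10 μM, in duplicate. Kinase reaction ran 60 min at 37 °C. Phosphotyrosine was detected with PY99 and HRP anti-mouse IgG, developed with o-phenylenediamine/H2O2, stopped with H2SO4 and read at 492 nm. Inhibition = [1 − A492 treated/A492 control] × 100%. References: lapatinib (ErbB2) and PP2 (Src), each at 10 μM.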
For orientation: An ELISA detects its analyte on a solid surface through an enzyme-linked reagent.

For assay [7], the target named is Receptor tyrosine-protein kinase erbB-2 (Homo sapiens) (UniProt P04626). In words: Inhibition of ErbB2 at 10 uM incubated for 60 mins using poly(Glu,Tyr)4:1 substrate and 10 uM ATP by ELISA. In short, it runs like this:
as §1

The subject of assay [8] is HEY. In words: Cytotoxicity against human HEY cells incubated for 72 hrs by MTT assay. The assay is classed as functional, cell-based. For orientation: Tetrazolium dyes change colour on reduction, which living cells bring about.
The subject of assay [9] is SK-BR-3. The experiment in a line: Cytotoxicity against human SKBR3 cells incubated for 72 hrs by MTT assay. In kind it is functional, cell-based. The note with it: SK-BR-3, 72 h.
Assay [10] has as its system HCT-116. The experiment in a line: Cytotoxicity against p53 expressing human HCT116 cells incubated for 72 hrs by MTT assay. To be noted: HCT-116, 72 h. In kind it is functional, cell-based. The gist of the method: (§2)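 Cells were kept in DMEM (MDA-MB-435, MCF7, LNCaP) or RPMI (HT29, HCT116) with 10% heat-inactivated FBS and 2 mM L-glutamine, subconfluent and in exponential growth. They were seeded, allowed to adhere overnight, then exposed continuously to compound (10 mM DMSO stock) for 72 h. MTT was added to 0.3 mg/mL final for 3–4 h at 37 °C, formazan was dissolved in DMSO, and absorbance was read at 570 nm. Runs were in triplicate; IC50 came from log concentration versus percent cell kill.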

Assay [11] relates to MDA-MB-435. In words: Cytotoxicity against human MDA-MB-435 cells incubated for 72 hrs by MTT assay. In kind it is functional, cell-based. The note with it: MDA-MB-435, 72 h. The gist of the method:
as §2

Assay [12] addresses Vascular endothelial growth factor receptor 2 (Homo sapiens) (UniProt P35968). The note with it: at 10 µM.
The subject of assay [13] is Tyrosine-protein kinase ABL1 (Homo sapiens), P00519 [T315I]. The experiment in a line: Inhibition of Abl T315I mutant at 10 uM in presence of ATP at Km level by kinase profiler method.
In assay [14] the target is T1, Aurora kinase A (Homo sapiens) (UniProt O14965).
T1 sequence (whole entry): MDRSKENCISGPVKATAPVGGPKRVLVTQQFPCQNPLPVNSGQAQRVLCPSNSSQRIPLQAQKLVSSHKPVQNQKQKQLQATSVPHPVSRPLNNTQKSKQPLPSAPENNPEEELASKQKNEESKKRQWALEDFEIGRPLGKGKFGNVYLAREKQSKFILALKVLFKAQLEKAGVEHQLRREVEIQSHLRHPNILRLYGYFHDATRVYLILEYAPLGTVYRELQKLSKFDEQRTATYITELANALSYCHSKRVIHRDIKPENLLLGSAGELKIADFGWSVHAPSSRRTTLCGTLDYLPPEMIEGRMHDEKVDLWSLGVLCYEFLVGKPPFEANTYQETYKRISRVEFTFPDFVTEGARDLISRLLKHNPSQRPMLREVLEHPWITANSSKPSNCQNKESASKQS
In words: Inhibition of Aurora A kinase at 10 uM in presence of ATP at Km level by kinase profiler method.

For assay [15], the target named is Tyrosine-protein kinase Lck (Homo sapiens) (UniProt P06239). In words: Inhibition of LCK at 10 uM in presence of ATP at Km level by kinase profiler method.
Assay [16] deals with MDA-MB-435. The experiment in a line: Induction of cell cycle arrest in human in human MDA-MB-435 cells assessed as accumulation at G0/G1 phase at 2 times cytotoxic IC50 level after 48 hrs by propidium iodide staining based flow cytometry (reference value: 36%). In kind it is functional. For orientation: In flow cytometry, cells or beads pass a laser one at a time.
For assay [17], the system named is MDA-MB-435. In words: Induction of cell cycle arrest in human in human MDA-MB-435 cells assessed as accumulation at G0/G1 phase at 2 times cytotoxic IC50 level after 12 hrs by propidium iodide staining based flow cytometry. The assay is classed as functional.
Assay [18] concerns MDA-MB-435. The experiment in a line: Inhibition of colony formation in human MDA-MB-435 cells at 10 uM treated continuously for 7 days by crystal violet staining based colony formation assay. The assay is classed as functional, cell-based. In short, it runs like this: (§3)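 MDA-MB-435 cells (500 per well) were adhered overnight and treated with compound at 10 μM, or across a dose range. The methods describe a 24 h treatment, then PBS washing and 7–10 days regrowth; the figure legend describes continuous 7-day treatment. Colonies were fixed and stained with 2% crystal violet containing 1% glutaraldehyde, then imaged.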

For assay [19], the system named is MCF7. In words: Cytotoxicity against human MCF7 cells incubated for 72 hrs by MTT assay. In kind it is functional, cell-based. To be noted: MCF7, 72 h. In short, it runs like this: as §2
Assay [20] has as its system HCT-116. The experiment in a line: Cytotoxicity against p53 deficient human HCT116 cells incubated for 72 hrs by MTT assay. The assay is classed as functional, cell-based. The note with it: HCT-116, 72 h. In short, it runs like this:
as §2

The target of assay [21] is T2, Human immunodeficiency virus type 1 integrase (Human immunodeficiency virus 1, UniProt Q7ZJM1). The experiment in a line: Inhibition of HIV1 integrase strand transfer activity using [32P]-labeled linear oligonucleotide substrate.
Assay [22] has as its target T2, Human immunodeficiency virus type 1 integrase. In words: Inhibition of HIV1 integrase 3'-processing activity using [32P]-labeled linear oligonucleotide substrate.
Assay [23] relates to MDA-MB-435. In words: Induction of cell cycle arrest in human in human MDA-MB-435 cells assessed as accumulation at G0/G1 phase at 2 times cytotoxic IC50 level after 12 to 48 hrs by propidium iodide staining based flow cytometry. In kind it is functional.
In assay [24] the test system is MDA-MB-435. The experiment in a line: Inhibition of colony formation in human MDA-MB-435 cells treated continuously for 7 days by crystal violet staining based colony formation assay. In kind it is functional, cell-based. In short, it runs like this: as §3
The test system of assay [25] is LNCaP. In words: Cytotoxicity against human LNCAP cells incubated for 72 hrs by MTT assay. The assay is classed as functional, cell-based. The gist of the method: as §2
The subject of assay [26] is HT-29. The experiment in a line: Cytotoxicity against human HT-29 cells incubated for 72 hrs by MTT assay. The assay is classed as functional, cell-based. To be noted: HT-29, 72 h. In short, it runs like this:
as §2

Sequence of Insulin-like growth factor 1 receptor (Homo sapiens) (P08069 31-736 limits assumed): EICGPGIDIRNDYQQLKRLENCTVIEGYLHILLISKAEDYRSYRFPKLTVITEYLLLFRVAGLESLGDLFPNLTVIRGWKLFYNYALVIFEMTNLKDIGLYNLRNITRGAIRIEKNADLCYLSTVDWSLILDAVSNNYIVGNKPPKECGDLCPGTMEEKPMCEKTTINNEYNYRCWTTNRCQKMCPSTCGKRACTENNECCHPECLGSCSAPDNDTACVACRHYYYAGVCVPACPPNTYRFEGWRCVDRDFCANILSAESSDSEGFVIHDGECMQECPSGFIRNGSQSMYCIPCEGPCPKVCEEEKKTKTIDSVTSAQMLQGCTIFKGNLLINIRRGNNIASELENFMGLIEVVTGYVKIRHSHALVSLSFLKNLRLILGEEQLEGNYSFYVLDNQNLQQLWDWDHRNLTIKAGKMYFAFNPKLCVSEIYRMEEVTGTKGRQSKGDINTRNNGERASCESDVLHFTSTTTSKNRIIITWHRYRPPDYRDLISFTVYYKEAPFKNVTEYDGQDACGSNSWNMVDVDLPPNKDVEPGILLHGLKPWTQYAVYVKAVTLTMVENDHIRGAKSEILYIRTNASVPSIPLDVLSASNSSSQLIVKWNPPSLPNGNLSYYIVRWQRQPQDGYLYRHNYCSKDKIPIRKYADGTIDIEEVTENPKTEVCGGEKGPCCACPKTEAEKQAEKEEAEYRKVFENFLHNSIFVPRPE
Sequence of Insulin-like growth factor 1 receptor (Homo sapiens) (P08069 741-1367 limits assumed): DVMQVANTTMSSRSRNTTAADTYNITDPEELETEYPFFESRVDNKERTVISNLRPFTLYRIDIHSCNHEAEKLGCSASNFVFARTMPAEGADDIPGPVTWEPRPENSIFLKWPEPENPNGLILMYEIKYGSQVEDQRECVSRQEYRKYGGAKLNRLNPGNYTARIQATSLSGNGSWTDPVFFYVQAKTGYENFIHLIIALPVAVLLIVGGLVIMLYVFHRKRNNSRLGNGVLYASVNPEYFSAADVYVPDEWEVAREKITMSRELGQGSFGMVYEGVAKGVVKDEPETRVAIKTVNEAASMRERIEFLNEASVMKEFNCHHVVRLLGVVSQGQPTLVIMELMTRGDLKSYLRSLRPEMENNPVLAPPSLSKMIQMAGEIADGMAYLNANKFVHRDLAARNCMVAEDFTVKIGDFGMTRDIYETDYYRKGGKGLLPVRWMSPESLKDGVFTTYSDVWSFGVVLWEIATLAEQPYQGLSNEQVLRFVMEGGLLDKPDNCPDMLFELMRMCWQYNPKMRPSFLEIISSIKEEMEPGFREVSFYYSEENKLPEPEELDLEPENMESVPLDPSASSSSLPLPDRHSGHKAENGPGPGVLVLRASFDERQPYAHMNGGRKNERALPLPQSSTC
Sequence of Vascular endothelial growth factor receptor 2 (Homo sapiens) (P35968 whole entry): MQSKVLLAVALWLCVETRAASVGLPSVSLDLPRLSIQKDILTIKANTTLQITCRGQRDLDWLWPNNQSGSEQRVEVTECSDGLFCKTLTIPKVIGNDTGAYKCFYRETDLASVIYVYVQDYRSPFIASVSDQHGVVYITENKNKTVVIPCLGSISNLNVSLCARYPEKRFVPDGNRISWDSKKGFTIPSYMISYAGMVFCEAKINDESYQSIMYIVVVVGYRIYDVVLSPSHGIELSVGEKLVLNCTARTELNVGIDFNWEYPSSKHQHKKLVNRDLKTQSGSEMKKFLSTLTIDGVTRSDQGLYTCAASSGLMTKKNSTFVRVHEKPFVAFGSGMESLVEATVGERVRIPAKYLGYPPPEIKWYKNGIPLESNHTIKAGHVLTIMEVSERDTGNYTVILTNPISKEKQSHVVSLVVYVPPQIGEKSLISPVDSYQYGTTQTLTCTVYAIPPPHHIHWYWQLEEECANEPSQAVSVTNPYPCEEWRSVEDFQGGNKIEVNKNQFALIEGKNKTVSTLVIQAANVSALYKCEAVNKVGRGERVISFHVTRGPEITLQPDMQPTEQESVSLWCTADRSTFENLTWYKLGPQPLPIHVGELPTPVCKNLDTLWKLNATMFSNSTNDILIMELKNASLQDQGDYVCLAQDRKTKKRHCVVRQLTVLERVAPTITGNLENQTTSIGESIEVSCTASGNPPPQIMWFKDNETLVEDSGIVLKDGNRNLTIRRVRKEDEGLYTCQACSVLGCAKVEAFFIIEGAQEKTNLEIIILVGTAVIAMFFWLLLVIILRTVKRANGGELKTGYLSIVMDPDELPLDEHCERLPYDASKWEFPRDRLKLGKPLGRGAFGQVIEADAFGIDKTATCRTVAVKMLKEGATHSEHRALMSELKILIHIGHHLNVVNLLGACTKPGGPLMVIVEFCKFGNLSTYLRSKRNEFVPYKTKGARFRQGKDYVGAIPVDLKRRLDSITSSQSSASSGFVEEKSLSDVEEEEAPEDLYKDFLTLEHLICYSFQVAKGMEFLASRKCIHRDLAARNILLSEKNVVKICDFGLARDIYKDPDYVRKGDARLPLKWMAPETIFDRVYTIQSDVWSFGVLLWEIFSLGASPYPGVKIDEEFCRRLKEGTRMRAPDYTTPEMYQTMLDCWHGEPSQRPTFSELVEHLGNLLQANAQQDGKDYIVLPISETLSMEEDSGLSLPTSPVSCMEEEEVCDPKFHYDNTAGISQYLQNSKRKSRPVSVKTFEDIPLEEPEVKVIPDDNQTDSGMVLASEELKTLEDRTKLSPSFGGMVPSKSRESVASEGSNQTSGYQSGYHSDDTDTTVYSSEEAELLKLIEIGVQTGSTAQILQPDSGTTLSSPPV
Sequence of Receptor tyrosine-protein kinase erbB-2 (Homo sapiens) (P04626 whole entry): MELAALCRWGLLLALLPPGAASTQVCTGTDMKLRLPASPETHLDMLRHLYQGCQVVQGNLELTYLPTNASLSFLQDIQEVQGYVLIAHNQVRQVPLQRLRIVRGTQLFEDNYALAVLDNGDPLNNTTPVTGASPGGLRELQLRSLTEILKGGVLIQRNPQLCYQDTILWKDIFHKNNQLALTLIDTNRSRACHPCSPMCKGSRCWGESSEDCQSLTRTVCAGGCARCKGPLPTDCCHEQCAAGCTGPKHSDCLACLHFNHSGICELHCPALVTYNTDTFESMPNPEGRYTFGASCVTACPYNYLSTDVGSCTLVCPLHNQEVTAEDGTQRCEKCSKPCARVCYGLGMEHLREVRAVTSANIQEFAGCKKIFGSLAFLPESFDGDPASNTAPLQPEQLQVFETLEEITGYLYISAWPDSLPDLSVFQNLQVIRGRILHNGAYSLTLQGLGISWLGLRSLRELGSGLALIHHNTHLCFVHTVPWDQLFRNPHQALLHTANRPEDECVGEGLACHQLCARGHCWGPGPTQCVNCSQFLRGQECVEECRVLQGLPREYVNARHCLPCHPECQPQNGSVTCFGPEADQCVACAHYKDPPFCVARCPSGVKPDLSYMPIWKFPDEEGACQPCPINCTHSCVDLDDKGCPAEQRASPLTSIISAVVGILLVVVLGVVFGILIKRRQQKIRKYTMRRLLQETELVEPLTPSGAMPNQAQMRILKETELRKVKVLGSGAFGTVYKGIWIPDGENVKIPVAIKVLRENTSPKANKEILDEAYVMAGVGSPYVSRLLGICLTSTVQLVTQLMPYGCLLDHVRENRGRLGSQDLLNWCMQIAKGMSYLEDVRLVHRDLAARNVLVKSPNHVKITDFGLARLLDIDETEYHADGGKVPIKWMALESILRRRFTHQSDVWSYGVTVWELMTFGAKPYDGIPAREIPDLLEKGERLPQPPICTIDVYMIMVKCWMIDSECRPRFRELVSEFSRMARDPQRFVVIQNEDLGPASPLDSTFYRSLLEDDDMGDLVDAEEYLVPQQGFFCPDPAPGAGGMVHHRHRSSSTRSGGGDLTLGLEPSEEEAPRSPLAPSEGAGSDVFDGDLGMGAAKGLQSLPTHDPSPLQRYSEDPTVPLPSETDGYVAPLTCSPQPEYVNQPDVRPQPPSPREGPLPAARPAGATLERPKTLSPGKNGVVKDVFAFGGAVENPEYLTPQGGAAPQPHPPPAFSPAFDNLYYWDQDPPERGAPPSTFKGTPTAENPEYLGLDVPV
Sequence of Proto-oncogene tyrosine-protein kinase Src (Homo sapiens) (P12931 2-536 limits assumed): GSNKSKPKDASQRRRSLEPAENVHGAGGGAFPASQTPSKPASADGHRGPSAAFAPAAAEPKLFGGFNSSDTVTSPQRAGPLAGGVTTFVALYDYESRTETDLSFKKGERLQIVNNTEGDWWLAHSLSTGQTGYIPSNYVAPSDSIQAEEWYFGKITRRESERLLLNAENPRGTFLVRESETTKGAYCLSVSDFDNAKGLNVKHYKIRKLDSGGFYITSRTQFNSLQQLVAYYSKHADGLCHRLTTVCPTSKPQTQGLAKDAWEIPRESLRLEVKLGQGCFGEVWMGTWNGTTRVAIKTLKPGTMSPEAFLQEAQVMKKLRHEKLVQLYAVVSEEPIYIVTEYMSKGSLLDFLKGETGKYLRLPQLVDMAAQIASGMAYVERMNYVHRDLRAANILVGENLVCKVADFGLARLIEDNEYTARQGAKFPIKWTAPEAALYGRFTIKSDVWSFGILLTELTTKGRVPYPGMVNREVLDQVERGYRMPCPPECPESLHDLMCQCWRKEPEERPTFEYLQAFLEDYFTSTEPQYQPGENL
Sequence of Tyrosine-protein kinase Lck (Homo sapiens) (P06239 2-509 limits assumed): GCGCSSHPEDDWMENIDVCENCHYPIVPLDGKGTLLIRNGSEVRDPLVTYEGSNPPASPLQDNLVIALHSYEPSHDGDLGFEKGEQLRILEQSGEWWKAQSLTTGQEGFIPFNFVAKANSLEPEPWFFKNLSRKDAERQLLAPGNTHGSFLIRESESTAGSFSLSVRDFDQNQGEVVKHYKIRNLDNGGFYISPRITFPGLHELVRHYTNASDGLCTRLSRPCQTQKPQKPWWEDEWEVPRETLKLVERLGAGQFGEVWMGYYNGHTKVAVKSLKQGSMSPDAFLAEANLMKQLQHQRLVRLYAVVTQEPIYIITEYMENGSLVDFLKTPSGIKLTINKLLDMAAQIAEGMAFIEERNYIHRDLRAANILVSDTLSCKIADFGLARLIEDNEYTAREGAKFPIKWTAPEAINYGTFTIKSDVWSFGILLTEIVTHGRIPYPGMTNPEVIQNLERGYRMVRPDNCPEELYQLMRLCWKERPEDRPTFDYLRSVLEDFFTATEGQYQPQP

With `COc1ccc(CNC(=O)c2nc(Br)c3cccnc3c2N[C@H]2CC[C@H](N)CC2)cc1`, the inhibition result in [1], in [2], in [3], in assay [4] and in assay [5] was “Active” each time. For the same compound, the inhibition in [6] was 76%; in assay [7] it was 0%; in [12], 2%. Moreover, the IC50 in assay [8] came to 4 µM; in assay [9] it was 5 µM; in assay [10], 3 µM; in [11], 5 µM.

In the case of `N[C@H]1CC[C@H](Nc2c(C(=O)NCc3ccc(Cl)cc3Cl)nc(Br)c3cccnc23)CC1`, the inhibition entry in [13], in assay [14], in assay [15], in assay [4] and in [5] was “Active” each time. Moreover, the inhibition in [6] stood at 90%; in assay [7], 13%; in [12], 41%. In addition, the IC50 is 5 µM in assay [8], 6 µM in assay [9], 6 µM in [10] and 5.8 µM in assay [11].

Take `NCCCNc1c(C(=O)NCc2ccc(F)cc2)nc(Br)c2cccnc12`: in assay [16], the Activity is on record as 61%. In addition, the outcome in assay [17] was Active. In assay [18], the inhibition result is “Active”. In addition, the IC50 in assay [19] was 6 µM; in assay [10], above 20 µM; in assay [20] it was 18 µM; in assay [11] it was 5 µM; in assay [21], above 100 µM; in assay [22], above 100 µM.

As to `N[C@H]1CC[C@H](Nc2c(C(=O)NCc3ccc(Cl)cc3)nc(Br)c3cccnc23)CC1`, the inhibition result in assay [13], in [14], in assay [15], in [4] and in assay [5] was “Active” in each case. Besides, the inhibition in assay [6] was 70%; in [7], 0%; in assay [12], 34%. For the same compound, the IC50 was found to be 1 µM in [8], 2 µM in assay [9], 4 µM in [10] and 1 µM in assay [11].

Consider `N[C@H]1CC[C@H](Nc2c(C(=O)NCc3ccc(F)cc3)nc(Br)c3cccnc23)CC1`, for which the inhibition was 13% in assay [6], 7% in assay [7] and “Dose-dependent effect” in assay [24]. The result in assay [23] was Active. In addition, the inhibition entry in assay [18] was “Active”. In addition, the IC50 in [25] is 5 µM; in assay [26] it was below 1 µM; in assay [19] it was 2 µM; in assay [9] it was 2 µM; in assay [10], 7 µM; in [20] it was 4 µM. For the same compound, 6 µM corresponded to half-maximal inhibition in assay [11] (IC50).
